# Measured values gathered from unrelated publications.
# Organism: Klebsiella pneumoniae
SMILES,assay,system,setting,measurement,result
Cc1ccc(C(C)C)cc1OS(=O)(=O)c1cccs1,"microbial growth, broth dilution",ATCC700603,,IC50,163 µg/mL
CN[C@H](CC(C)C)C(=O)N[C@H]1C(=O)N[C@@H](CC(N)=O)C(=O)N[C@H]2C(=O)N[C@H]3C(=O)N[C@H](C(=O)N[C@H](C(=O)O)c4cc(O)cc(O)c4-c4cc3ccc4O)[C@H](O)c3ccc(c(Cl)c3)Oc3cc2cc(c3O[C@@H]2O[C@H](CO)[C@@H](O)[C@H](O)[C@H]2O[C@H]2C[C@](C)(N)[C@H](O)[C@H](C)O2)Oc2ccc(cc2Cl)[C@H]1O,"microbial killing, broth dilution",ATCC43816,,MBC,> 128 µM
CCOC(=O)C=c1[nH]c(=O)c(=Cc2cn(-c3ccccc3)nc2-c2ccccc2)s1,"microbial growth, well diffusion",,100000 µg/mL,inhibition zone,14 mm
Cc1ccc(C(C)C)cc1OCc1cn(-c2ccc(Cl)cc2)nn1,"microbial growth, broth dilution",ATCC700603,,IC50,206 µg/mL
O=C(O)c1cn(C2CC2)c2cc(N3CCNCC3)c(F)cc2c1=O,"microbial killing, broth dilution",,,MBC,0.5 µg/mL
CCn1cc(C(=O)O)c(=O)c2cc(F)c(N3CCNCC3)cc21,"microbial killing, broth dilution",ATCC43816,,MBC,2 µM
Cc1c(CN(C)C(=O)/C=C/c2cnc3c(c2)CC(CCN)C(=O)N3)oc2ccccc12.Cl (stereo not shown),"microbial growth, broth dilution",BAA2470,,MIC,4 µg/mL
Cc1ccc(-c2nn(-c3ccccc3)cc2C=C(C#N)C2=NC(=O)CS2)cc1,"microbial growth, well diffusion",,100000 µg/mL,inhibition zone,21 mm
CCCCS(=O)(=O)Oc1cccc2cccnc12,"microbial growth, broth dilution",ATCC700603,,IC50,171 µg/mL
O=C(O)c1cn(C2CC2)c2cc(N3CCNCC3)c(F)cc2c1=O,"microbial growth, disc diffusion",,"100 µg/mL, 24 h",inhibition zone,17 mm
